Assay results pooled from the literature.
Protocols differ between the studies behind these lines.
PRKAA1: 5'-AMP-activated protein kinase catalytic subunit alpha-1 (PRKAA1, Homo sapiens, UniProt Q13131)
G protein-coupled receptor 88: G protein-coupled receptor 88 (Homo sapiens, UniProt Q9GZN0)
CDK13: Cyclin-dependent kinase 13 (CDK13, Homo sapiens, UniProt Q14004)
Cnr2: Cannabinoid receptor 2 (Cnr2, Mus musculus, UniProt P47936)

Nc1ncc(-c2nc(N3CCOCC3)nc(N3CCOCC3)n2)c(C(F)F)n1
remaining binding (PRKAA1; cell-free assay, competition with immobilised ligand; 10 µM): 91%

CC(C)C[C@H](NC(=O)[C@H]1O[C@@H]1C(=O)O)C(=O)NCCCCN=C(N)N
inhibition (Procathepsin L (CTSL, Homo sapiens, UniProt P07711); enzyme activity, inhibitor; 500 pM): 13%

Cc1nc2c(=O)n(C)c(=O)nc-2n(C)n1
ΔTm (Protein disulfide-isomerase (P4HB, Homo sapiens, UniProt P07237); thermal stability, DSF; 10 µM): -2.94 °C

CC[C@@H](C)COc1ccc([C@@H](CO)C(=O)N[C@H](C)c2ccccc2)cc1
Emax (G protein-coupled receptor 88; cAMP, agonist, TR-FRET): 96%

Cn1cc(-c2cccc(N3CCc4c(sc5c4CC(C)(C)C5)C3=O)c2CO)cc(Nc2ccncn2)c1=O
inhibition (Sphingosine kinase 2 (SPHK2, Homo sapiens, UniProt Q9NRA0); enzyme activity, inhibitor; 1 µM): -1%

C#Cc1n[nH]c2c(-c3cn([C@@H](C)c4ccccn4)c(=O)[nH]c3=O)cc(F)cc12
inhibition (Protein kinase C theta type (PRKCQ, Homo sapiens, UniProt Q04759); enzyme activity, inhibitor; 0.1 µM): 13.6%

Cn1cc(-c2cc(F)cc(N3CCn4c(cc5c4CCCC5)C3=O)c2CO)cc(Nc2ccc(N3CCN(C4COC4)CC3)cn2)c1=O
inhibition (PRKAA1; enzyme activity, inhibitor; 0.1 µM): 0%

CCN1CCN(Cc2ccc(C(=O)Nc3ccc(C)c(Oc4ccc5c(c4)CC(=O)N5)c3)cc2C(F)(F)F)CC1
remaining binding (CDK13; binding, competition with immobilised ligand; 1 µM): 100%

Cc1nn(C)cc1-c1nc2c(N3CCN(Cc4ccc(Cl)cc4)CC3)c(Cl)cnc2[nH]1
remaining binding (PRKAA1; binding, competition with immobilised ligand; 1 µM): 2.4%

CCCCOc1ccc([C@@H](CO)C(=O)N[C@H](C)c2ccccc2)cc1
Emax (G protein-coupled receptor 88; cAMP, agonist, TR-FRET; CHO): 100%

CCOC(=O)C(CC)(CCCSCCOCCOCCNc1ccc([N+](=O)[O-])c2nonc12)NC(=O)c1ccc(C2CC2)c(Cc2ccc(F)cc2)n1 (racemic)
Emax (Cnr2; cAMP, agonist): 123%

CCCCCOc1ccc([C@@H](CO)C(=O)N[C@H](C)c2ccccc2)cc1
Emax (G protein-coupled receptor 88; cAMP, agonist, TR-FRET; CHO): 103%

CCOC(=O)C(CC)(CCCSCCOCCOCCOCCOCCNC(=O)OC(C)(C)C)NC(=O)c1ccc(C2CC2)c(Cc2ccc(F)cc2)n1 (stereo not drawn)
Emax (Cnr2; cAMP, agonist): 84%

CCC[C@H](C)COc1ccc([C@@H](CO)C(=O)N[C@H](C)c2ccccc2)cc1
Emax (G protein-coupled receptor 88; cAMP, agonist, TR-FRET; CHO): 97%

COc1ncccc1-c1cnn2ccc(N3CCN(C(=O)OC(C)C)CC3)nc12
remaining binding (CDK13; binding, competition with immobilised ligand; 1 µM): 95%
